Data reported in ChEMBL document CHEMBL1124369, “Pyrido[3,4-e]-1,2,4-triazines and related heterocycles as potential antifungal agents” (1989).
In brackets after ≈: the same amount, converted by molar mass.

Experiments:
Kluyveromyces marxianus [1] = test: Antifungal activity against Candida pseudotropicalis; type: functional
Outline: (§1)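 Agar dilution MIC. Twofold serial drug dilutions in yeast nitrogen base medium with 1% dextrose, 0.15% asparagine and 1.5% agar. Agar surfaces inoculated using a Steers multiple inocula replicator, then incubated at 35 °C for 24-48 h. MIC was recorded as the lowest concentration inhibiting visible growth. Amphotericin B, miconazole and nystatin served as controls.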

Trichophyton rubrum [2] = test: Antifungal activity against Trichophyton rubrum; Range is 32-128; type: functional; outline: as §1
Trichophyton benhamiae [3] = test: Antifungal activity against Trichophyton mentagrophytes; Range is 64-128; type: functional, trychophyton mentagrophytes; outline: as §1
Candida albicans [4] = test: Antifungal activity against Candida albicans; type: functional; outline: as §1
Candida parapsilosis = test: Antifungal activity against Candida parapsilosis; type: functional; conditions: Lodderomyces parapsilosis; outline: as §1
Candida tropicalis [5] = test: Antifungal activity against Candida tropicalis; type: functional; outline: as §1
Aspergillus niger [6] = test: Antifungal activity against Aspergillus niger; type: functional; outline: as §1
Trichophyton rubrum [7] = test: Antifungal activity against Trichophyton rubrum; Range is 64-128; type: functional
Candida tropicalis [8] = test: Antifungal activity against Candida tropicalis; Range is 64-128; type: functional; outline: as §1
Trichophyton rubrum [9] = test: Antifungal activity against Trichophyton rubrum; type: functional; outline: as §1
Trichophyton benhamiae [10] = test: Antifungal activity against Trichophyton mentagrophytes; Range is 4-8; type: functional, trychophyton mentagrophytes; outline: as §1
Candida albicans [11] = test: Antifungal activity against Candida albicans; Range is 4-8; type: functional; outline: as §1
Kluyveromyces marxianus [12] = test: Antifungal activity against Candida pseudotropicalis; Range is 4-8; type: functional; outline: as §1
Candida tropicalis [13] = test: Antifungal activity against Candida tropicalis; Range is 4-8; type: functional; outline: as §1
Candida tropicalis [14] = test: Antifungal activity against Candida tropicalis; Range is 32-64; type: functional; outline: as §1
Trichophyton benhamiae [15] = test: Antifungal activity against Trichophyton mentagrophytes; Range is 16-32; type: functional, trychophyton mentagrophytes
Kluyveromyces marxianus [16] = test: Antifungal activity against Candida pseudotropicalis; Range is 1-32; type: functional; outline: as §1
Candida tropicalis [17] = test: Antifungal activity against Candida tropicalis; Range is 0.25-0.5; type: functional
Trichophyton benhamiae [18] = test: Antifungal activity against Trichophyton mentagrophytes; type: functional, trychophyton mentagrophytes; outline: as §1
Diutina rugosa = test: Antifungal activity against Candida rugosa; type: functional; outline: as §1
Candida albicans [19] = test: Antifungal activity against Candida stellatoidea; type: functional; outline: as §1
Mucor fragilis = test: Antifungal activity against Mucor fragilis; type: functional; outline: as §1
Candida albicans [20] = test: microbe, parasite or virus in culture
Aspergillus niger [21] = test: Antifungal activity against Aspergillus niger; Range is 16-128; type: functional; outline: as §1
Candida tropicalis [22] = test: Antifungal activity against Candida tropicalis; Range is 8-16; type: functional; outline: as §1
Kluyveromyces marxianus [23] = test: Antifungal activity against Candida pseudotropicalis; Range is 0.25-4; type: functional; outline: as §1
Candida albicans [24] = test: Antifungal activity against Candida albicans; Range is 8-16; type: functional; outline: as §1

Row | MIC (Kluyveromyces marxianus [1]) | MIC (Candida albicans [4]) | MIC (Candida parapsilosis) | MIC (Aspergillus niger [6]) | MIC (Trichophyton rubrum [9]) | MIC (Trichophyton benhamiae [18]) | MIC (Diutina rugosa) | MIC (Candida albicans [19]) | SMILES | other results
1 | 128 µg/mL (≈ 411 µM) | 128 µg/mL (≈ 411 µM) | 128 µg/mL (≈ 411 µM) | 128 µg/mL (≈ 411 µM) | – | – | – | – | CC(=O)Nc1c(C)nc(C)c2nc(-c3ccc(F)cc3)nnc12 | MIC (Trichophyton rubrum [2]): 32 µg/mL (≈ 103 µM); MIC (Trichophyton benhamiae [3]): 64 µg/mL (≈ 206 µM); MIC (Candida tropicalis [5]): 128 µg/mL (≈ 411 µM)
2 | 128 µg/mL (≈ 882 µM) | 128 µg/mL (≈ 882 µM) | 128 µg/mL (≈ 882 µM) | 128 µg/mL (≈ 882 µM) | – | – | – | – | Cc1nnc2ccccc2n1 | MIC (Trichophyton benhamiae [3]): 64 µg/mL (≈ 441 µM); MIC (Trichophyton rubrum [7]): 64 µg/mL (≈ 441 µM); MIC (Candida tropicalis [8]): 64 µg/mL (≈ 441 µM)
3 | – | – | 16 µg/mL (≈ 99.9 µM) | 32 µg/mL (≈ 200 µM) | 4 µg/mL (≈ 25 µM) | – | – | – | Cc1cc2nncnc2c(C)n1 | MIC (Trichophyton benhamiae [10]): 4 µg/mL (≈ 25 µM); MIC (Candida albicans [11]): 4 µg/mL (≈ 25 µM); MIC (Kluyveromyces marxianus [12]): 4 µg/mL (≈ 25 µM); MIC (Candida tropicalis [13]): 4 µg/mL (≈ 25 µM)
4 | – | 128 µg/mL (≈ 507 µM) | 128 µg/mL (≈ 507 µM) | 128 µg/mL (≈ 507 µM) | 32 µg/mL (≈ 127 µM) | – | – | – | CCC1(Cc2ccccc2)N=Nc2ccncc2N1 (stereo unspecified) | MIC (Candida tropicalis [14]): 32 µg/mL (≈ 127 µM); MIC (Trichophyton benhamiae [15]): 16 µg/mL (≈ 63.4 µM); MIC (Kluyveromyces marxianus [16]): 1 µg/mL (≈ 3.96 µM)
5 | 128 µg/mL (≈ 566 µM) | 128 µg/mL (≈ 566 µM) | – | – | > 128 µg/mL | 32 µg/mL (≈ 141 µM) | 128 µg/mL (≈ 566 µM) | 128 µg/mL (≈ 566 µM) | Fc1ccc(-c2nnc3ncccc3n2)cc1 | MIC (Candida tropicalis [5]): 128 µg/mL (≈ 566 µM); MIC (Aspergillus niger [21]): 16 µg/mL (≈ 70.7 µM)
6 | – | – | 16 µg/mL (≈ 38.4 µM) | 8 µg/mL (≈ 19.2 µM) | 1 µg/mL (≈ 2.4 µM) | 2 µg/mL (≈ 4.81 µM) | 8 µg/mL (≈ 19.2 µM) | 8 µg/mL (≈ 19.2 µM) | Clc1ccc(COC(Cn2ccnc2)c2ccc(Cl)cc2Cl)c(Cl)c1 (stereo unspecified) [MICONAZOLE] | MIC (Candida tropicalis [22]): 8 µg/mL (≈ 19.2 µM); MIC (Kluyveromyces marxianus [23]): 0.25 µg/mL (≈ 0.601 µM); MIC (Mucor fragilis): 8 µg/mL (≈ 19.2 µM); MIC (Candida albicans [24]): 8 µg/mL (≈ 19.2 µM)

Row | SMILES | MIC (Kluyveromyces marxianus [1]) | MIC (Candida albicans [4]) | MIC (Candida parapsilosis) | MIC (Aspergillus niger [6]) | MIC (Trichophyton rubrum [9]) | MIC (Trichophyton benhamiae [18]) | MIC (Diutina rugosa) | MIC (Candida albicans [19]) | other results
7 | C[C@@H]1[C@H](O)[C@@H](C)/C=C/C=C/C=C/C=C/C=C/C=C/C=C/[C@H](O[C@@H]2O[C@H](C)[C@@H](O)[C@H](N)[C@@H]2O)C[C@@H]2O[C@](O)(C[C@@H](O)C[C@@H](O)[C@H](O)CC[C@@H](O)C[C@@H](O)CC(=O)O[C@H]1C)C[C@H](O)[C@H]2C(=O)O [AMPHOTERICIN B] | 0.5 µg/mL (≈ 0.541 µM) | – | 0.5 µg/mL (≈ 0.541 µM) | 0.5 µg/mL (≈ 0.541 µM) | 0.5 µg/mL (≈ 0.541 µM) | 1 µg/mL (≈ 1.08 µM) | > 128 µg/mL | > 128 µg/mL | MIC (Candida tropicalis [17]): 0.25 µg/mL (≈ 0.271 µM); MIC (Mucor fragilis): 0.25 µg/mL (≈ 0.271 µM); MIC (Candida albicans [20]): 0.25 µg/mL (≈ 0.271 µM)
